Assay results as given in PMC8554411 (Pharmacology Research & Perspectives, 2021).
Values joined by “and” are separate entries in the source; they are usually repeats but may differ in a detail not shown here. Equal entries are not always repeated.

What was measured:
human mu opioid receptor [1] = target: T1, human mu opioid receptor (Homo sapiens, UniProt P35372); type: cell-based
mu opioid receptor [2] = target: mu opioid receptor (Rattus norvegicus, UniProt P33535); type: in vivo
mu opioid receptor [3] = conditions: mice treated with MCAM; cited from earlier work
[4] = target: human kappa opioid receptors (Homo sapiens, UniProt P41145); type: cell-based
Chain of human kappa opioid receptors (P41145 whole entry): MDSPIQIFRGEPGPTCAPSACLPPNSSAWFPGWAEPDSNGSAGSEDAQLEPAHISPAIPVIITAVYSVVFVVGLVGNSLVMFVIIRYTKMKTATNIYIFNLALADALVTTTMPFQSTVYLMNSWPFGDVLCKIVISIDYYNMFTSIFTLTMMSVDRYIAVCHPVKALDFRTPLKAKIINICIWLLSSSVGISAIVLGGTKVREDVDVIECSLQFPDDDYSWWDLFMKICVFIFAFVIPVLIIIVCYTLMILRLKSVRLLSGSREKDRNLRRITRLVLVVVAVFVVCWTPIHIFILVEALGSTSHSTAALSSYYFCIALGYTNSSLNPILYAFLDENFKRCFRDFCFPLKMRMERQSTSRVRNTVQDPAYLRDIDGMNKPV

kappa opioid receptor = kappa opioid receptor (Rattus norvegicus, UniProt P34975); conditions: in vivo
Chain of kappa opioid receptor (P34975 whole entry): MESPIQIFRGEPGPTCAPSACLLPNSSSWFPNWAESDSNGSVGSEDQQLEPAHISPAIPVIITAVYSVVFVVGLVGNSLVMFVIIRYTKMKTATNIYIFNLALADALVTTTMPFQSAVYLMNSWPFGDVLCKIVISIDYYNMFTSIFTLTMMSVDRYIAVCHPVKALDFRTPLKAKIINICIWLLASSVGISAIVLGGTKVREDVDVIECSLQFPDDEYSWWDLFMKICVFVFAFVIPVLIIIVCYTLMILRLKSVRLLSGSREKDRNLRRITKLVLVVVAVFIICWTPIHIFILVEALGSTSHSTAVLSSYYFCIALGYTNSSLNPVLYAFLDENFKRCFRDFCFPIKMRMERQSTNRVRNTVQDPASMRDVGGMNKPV

delta opioid receptor = delta opioid receptor (Rattus norvegicus, UniProt P33533); type: in vivo
Chain of delta opioid receptor (P33533 whole entry): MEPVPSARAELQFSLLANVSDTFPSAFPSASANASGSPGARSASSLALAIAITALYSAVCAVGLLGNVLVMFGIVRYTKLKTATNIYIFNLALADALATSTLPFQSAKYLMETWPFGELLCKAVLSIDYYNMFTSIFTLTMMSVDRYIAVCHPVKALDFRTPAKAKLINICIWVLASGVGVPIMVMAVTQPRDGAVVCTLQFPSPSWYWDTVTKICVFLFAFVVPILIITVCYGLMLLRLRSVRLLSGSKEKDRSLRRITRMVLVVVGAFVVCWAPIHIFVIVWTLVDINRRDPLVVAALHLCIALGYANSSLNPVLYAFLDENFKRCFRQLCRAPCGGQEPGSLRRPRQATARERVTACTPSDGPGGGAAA

[5] = target: human delta opioid receptors (Homo sapiens, UniProt P41143); type: cell-based; conditions: MCAM 20 nM
Chain of human delta opioid receptors (P41143 whole entry): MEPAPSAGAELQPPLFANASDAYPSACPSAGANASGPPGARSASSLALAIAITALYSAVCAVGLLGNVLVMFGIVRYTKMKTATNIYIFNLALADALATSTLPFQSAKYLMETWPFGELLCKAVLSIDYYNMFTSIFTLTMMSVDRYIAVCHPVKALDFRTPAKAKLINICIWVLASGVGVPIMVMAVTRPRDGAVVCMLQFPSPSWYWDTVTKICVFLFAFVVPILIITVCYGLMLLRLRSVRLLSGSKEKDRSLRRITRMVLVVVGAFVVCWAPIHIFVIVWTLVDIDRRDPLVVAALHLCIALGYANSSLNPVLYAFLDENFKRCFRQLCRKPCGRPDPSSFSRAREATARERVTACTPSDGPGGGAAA
Procedure, shortened: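 HEK293 cells stably co-expressing the GloSensor 22F cAMP sensor and human delta receptor were kept under hygromycin B/G418 selection and plated at 40 000/well. They were loaded 2 h in the dark at 30°C with 450 μg/ml D-luciferin. Antagonist was added 15 min before agonist or during loading; for washout, medium was replaced twice. Luminescence was read at 30°C, 1 Hz: 5 min baseline, 5 min agonist, then 30 min forskolin (10 μM). Results were expressed as % forskolin stimulation; ≥4 experiments, triplicate.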

human mu opioid receptor [6] = target: T1, human mu opioid receptor; assay: cell-based; conditions: HEK293, read-out: DAMGO Emax, inhibition of forskolin stimulated cAMP levels
human mu opioid receptor [7] = target: T1, human mu opioid receptor; type: cell-based; remark: listed apart in the source

T1 sequence (P35372 whole entry): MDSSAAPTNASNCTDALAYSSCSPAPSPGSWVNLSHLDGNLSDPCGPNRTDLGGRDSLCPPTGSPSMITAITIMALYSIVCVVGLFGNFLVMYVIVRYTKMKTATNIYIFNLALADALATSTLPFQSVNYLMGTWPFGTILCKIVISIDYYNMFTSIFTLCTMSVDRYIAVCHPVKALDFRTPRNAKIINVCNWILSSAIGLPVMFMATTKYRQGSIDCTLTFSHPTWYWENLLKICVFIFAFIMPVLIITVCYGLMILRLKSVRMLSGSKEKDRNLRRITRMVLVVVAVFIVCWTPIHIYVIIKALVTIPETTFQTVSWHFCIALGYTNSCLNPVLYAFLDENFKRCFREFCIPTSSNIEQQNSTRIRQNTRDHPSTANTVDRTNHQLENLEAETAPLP
Chain of mu opioid receptor (Rattus norvegicus, UniProt P33535) (P33535 whole entry): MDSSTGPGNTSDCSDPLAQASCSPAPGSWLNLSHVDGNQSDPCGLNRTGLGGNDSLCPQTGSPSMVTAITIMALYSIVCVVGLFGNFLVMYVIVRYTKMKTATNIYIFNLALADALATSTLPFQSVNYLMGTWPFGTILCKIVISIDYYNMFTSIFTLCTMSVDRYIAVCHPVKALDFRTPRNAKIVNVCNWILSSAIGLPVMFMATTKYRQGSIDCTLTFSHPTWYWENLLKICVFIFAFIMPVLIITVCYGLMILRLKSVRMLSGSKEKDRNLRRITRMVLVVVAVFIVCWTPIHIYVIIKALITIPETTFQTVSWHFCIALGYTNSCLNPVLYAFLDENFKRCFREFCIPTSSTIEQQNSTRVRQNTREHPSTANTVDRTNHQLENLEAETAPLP

Q: What does the source list for `Cc1ccc(/C=C/C(=O)N[C@@]23CCC(=O)[C@@H]4Oc5c(O)ccc6c5[C@@]42CCN(CC2CC2)[C@@H]3C6)cc1` [MCAM, 14β‐(4′‐methylcinnamoylamido)‐7,8‐dihydro‐N‐cyclopropylmethyl‐normorphinone]?
A: effect of antagonist alone on forskolin-stimulated cAMP levels (human mu opioid receptor [1]): did not alter; effect of washout on antagonism of DAMGO (human mu opioid receptor [1]): did not alter; effect of washout on the reduction of the DAMGO maximal response (human mu opioid receptor [1]): insensitive to washout; rightward shift of the morphine concentration response curve by the antagonist (human mu opioid receptor [1]): 10 fold; effect of antagonist on the antinociceptive response to DAMGO (mu opioid receptor [2]; MCAM 0.25 μg/50 μl i.pl., 15 min pretreatment): antagonized; 3H-DAMGO binding in brain tissue (mu opioid receptor [3]): reduced; change in the maximal response to U50488 [4]: no change; rightward shift of the curve for U50488 by the antagonist [4]: ~ 10 fold; effect of washout on antagonism at kappa receptors ([4]; MCAM 50 nM, 2 h, then wash): fully reversed; effect of antagonist on U50488-mediated antinociceptive response (kappa opioid receptor): did not block; effect of antagonist on the antinociceptive response to U50488 (kappa opioid receptor): antagonized; effect of antagonist on the antinociceptive response to DPDPE (delta opioid receptor; MCAM 0.5 μg/50 μl i.pl., 15 min pretreatment): antagonized; effect of antagonist on DPDPE-mediated antinociceptive response (delta opioid receptor; tested 24 h after MCAM administration i.pl.): did not block; change in the maximal response to DPDPE ([5]; 15 min or 2 h pretreatment): no change; rightward shift of the curve for DPDPE by the antagonist ([5]; 15 min or 2 h pretreatment): ~ 10 fold; effect of washout on antagonism at delta receptors ([5]; 2 h, then wash): fully reversed

Q: For `C[C@@H](NC(=O)[C@@H](N)Cc1ccc(O)cc1)C(=O)NCC(=O)N(C)[C@@H](Cc1ccccc1)C(=O)NCCO` [DAMGO, [D‐Ala^2,N‐MePhe^4,Gly‐ol^5]‐enkephalin], which “Emax (maximal inhibition of forskolin-stimulated cAMP levels) by DAMGO” value (human mu opioid receptor [1]) is on record?
A: 43% ± 2% and 46% ± 3% and 48% ± 5%

Q: What about the “response to DAMGO (inhibition of forskolin-stimulated cAMP levels)” value (human mu opioid receptor [1]) of the same compound?
A: essentially abolished

Q: What about the “effect of agonist on PGE2-stimulated thermal allodynia” value (mu opioid receptor [2]; DAMGO 20 μg i.pl., vehicle pretreatment, rat hindpaw) of the same compound?
A: reduced

Q: And the Emax (human mu opioid receptor [6])?
A: 85%

Q: Which “effect of antagonist alone on forskolin-stimulated cAMP levels” value (human mu opioid receptor [1]) does the source give for `COC(=O)/C=C/C(=O)N[C@@H]1CC[C@@]2(O)[C@H]3Cc4ccc(O)c5c4[C@@]2(CCN3CC2CC2)[C@H]1O5` [β‐FNA, β‐funaltrexamine] here?
A: had no effect

Q: And the “effect of washout on antagonism of DAMGO” value (human mu opioid receptor [1])?
A: not sensitive to washout

Q: What about the “rightward shift of the DAMGO curve by the antagonist” value (human mu opioid receptor [7]) of the same compound?
A: about 100 fold
